Values joined by “and” are separate entries in the source; they are usually repeats but may differ in a detail not shown here. Identical values can stand only once.
What was measured:
[1] = molecular target: Estrogen receptor (Bos taurus) (UniProt Q9XSB5+P49884); test: Relative binding affinity for the calf uterine estrogen receptor by 17-beta-[3H]-estradiol displacement.; assay type: protein assay
In short: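 Calf uterine cytosol (105000g supernatant, 3 mg/mL protein final) in Tris-EDTA-NaN3 buffer, pH 7.5. Incubated with 5 nM 17β-[3H]estradiol and 10^-9–10^-5 M competitor for 18 h at 4 °C. Dextran-coated charcoal added for 90 min, then supernatant radioactivity counted. Nonspecific binding taken with 5 µM estradiol. RBA = molar ratio of estradiol to competitor at 50% displacement ×100.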

MCF7 [2] = test: Effect on [3H]thymidine incorporation into estrogen receptor positive MCF-7 human breast carcinoma cells at 10e-5 M (ex 1); assay type: functional
In short: (§1)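 MCF-7 cells kept in MEM with 5% charcoal-stripped newborn calf serum for two weeks. About 2×10^4 cells per well plated, then one day later exposed to compound in 0.1% ethanol. Ethanol-only controls. Medium changed on day 4. Three days later cells labelled with 1 µCi [3H]thymidine per well for 2 h. TCA-insoluble radioactivity per dish counted, mean of six dishes ± SD, expressed as % T/C.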

MDA-MB-231 [3] = test: Effect on [3H]thymidine incorporation into estrogen receptor negative MDA-MB 231 human breast carcinoma cells at 1*10e-6 M; assay type: functional
MDA-MB-231 [4] = test: Effect on [3H]thymidine incorporation into estrogen receptor negative MDA-MB 231 human breast carcinoma cells at 1*10e-5 M (ex 1); assay type: functional
MDA-MB-231 [5] = test: Effect on [3H]thymidine incorporation into estrogen receptor negative MDA-MB 231 human breast carcinoma cells at 5*10e-6 M; assay type: functional
MCF7 [6] = test: Effect on [3H]thymidine incorporation into estrogen receptor positive MCF-7 human breast carcinoma cells at 10e-6 M (ex 2)
MCF7 [7] = test: Effect on [3H]thymidine incorporation into estrogen receptor positive MCF-7 human breast carcinoma cells at 10e-7 M (ex 2)
[8] = molecular target: T1, Estrogen receptor (Mus musculus) (UniProt O08537+P19785); test: (§2) Estrogenic activity as Uterus dry weight (mg)/body weight (g) *100 in mice with 0.4 ug estrone; assay type: functional, tissue-based
T1 sequence (O08537 whole entry, looked up): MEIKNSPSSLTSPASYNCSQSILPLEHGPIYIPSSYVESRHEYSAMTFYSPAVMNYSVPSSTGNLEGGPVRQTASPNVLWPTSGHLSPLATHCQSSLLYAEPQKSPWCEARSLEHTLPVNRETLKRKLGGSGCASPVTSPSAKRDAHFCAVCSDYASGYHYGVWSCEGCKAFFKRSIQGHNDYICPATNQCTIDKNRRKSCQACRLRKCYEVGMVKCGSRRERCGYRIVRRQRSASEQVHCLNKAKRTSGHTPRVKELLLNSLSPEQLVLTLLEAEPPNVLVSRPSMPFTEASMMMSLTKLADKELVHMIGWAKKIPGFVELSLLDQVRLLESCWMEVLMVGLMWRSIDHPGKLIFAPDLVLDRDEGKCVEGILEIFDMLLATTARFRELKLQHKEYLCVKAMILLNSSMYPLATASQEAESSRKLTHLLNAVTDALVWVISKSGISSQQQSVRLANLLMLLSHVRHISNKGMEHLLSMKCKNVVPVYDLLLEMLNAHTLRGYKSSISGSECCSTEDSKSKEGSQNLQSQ
T1 sequence (P19785 whole entry, looked up): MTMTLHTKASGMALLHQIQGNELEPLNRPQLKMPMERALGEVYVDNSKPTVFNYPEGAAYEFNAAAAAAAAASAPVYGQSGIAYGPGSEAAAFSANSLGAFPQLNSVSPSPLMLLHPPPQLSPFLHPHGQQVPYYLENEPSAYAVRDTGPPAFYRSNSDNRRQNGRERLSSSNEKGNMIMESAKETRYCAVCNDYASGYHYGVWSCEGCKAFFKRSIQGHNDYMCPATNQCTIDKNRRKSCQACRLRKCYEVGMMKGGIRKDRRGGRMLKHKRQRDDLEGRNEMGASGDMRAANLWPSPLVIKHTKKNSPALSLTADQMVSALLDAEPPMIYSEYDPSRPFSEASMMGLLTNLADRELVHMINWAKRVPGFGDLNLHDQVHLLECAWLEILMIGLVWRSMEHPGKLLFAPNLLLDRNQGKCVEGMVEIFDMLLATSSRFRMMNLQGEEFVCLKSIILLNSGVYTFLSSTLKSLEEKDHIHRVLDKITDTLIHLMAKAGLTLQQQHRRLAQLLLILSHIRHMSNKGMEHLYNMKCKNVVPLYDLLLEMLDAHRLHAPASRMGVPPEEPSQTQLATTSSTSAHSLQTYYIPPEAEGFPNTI
In short: (§3)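 Immature mice given 0.4 µg estrone per animal sc on three consecutive days. Control animals got vehicle. Killed 24 h after the last injection. Uteri fixed in Bouin, dried at 100 °C for 24 h and weighed. Result expressed as uterine dry weight (mg)/body weight (g) ×100, mean of 10 animals ± SD.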

[9] = molecular target: T1, Estrogen receptor (Mus musculus); test: as §2; assay type: functional, tissue-based; in short: as §3; remark: listed apart in the source
[10] = molecular target: T1, Estrogen receptor (Mus musculus); test: Anti-estrogenic activity as Uterus dry weight (mg)/body weight (g) *100 in mice at 1 ug; assay type: functional, tissue-based
In short: (§4)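 Immature mice, sc injection on three consecutive days of test compound together with a standard 0.4 µg estrone per animal and day. Dose per animal. Control animals got vehicle. Killed 24 h after the last injection. Uteri Bouin-fixed, cleaned, washed in alcoholic LiCl, dried at 100 °C for 24 h and weighed. Read-out is uterine dry weight (mg)/body weight (g) ×100, mean of 10 animals ± SD.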

[11] = molecular target: T1, Estrogen receptor (Mus musculus); test: Anti-estrogenic activity as Uterus dry weight (mg)/body weight (g) *100 in mice at 125 ug; assay type: functional, tissue-based; in short: as §4
[12] = molecular target: T1, Estrogen receptor (Mus musculus); test: Anti-estrogenic activity as Uterus dry weight (mg)/body weight (g) *100 in mice at 25 ug; assay type: functional, tissue-based; in short: as §4
[13] = molecular target: T1, Estrogen receptor (Mus musculus); test: Anti-estrogenic activity as Uterus dry weight (mg)/body weight (g) *100 in mice at 5 ug; assay type: functional, tissue-based; in short: as §4
[14] = molecular target: T1, Estrogen receptor (Mus musculus); test: Percent inhibition of estrone-stimulated uterine growth in mice; assay type: functional; design: concentration or dose not given beside the values; conditions: concentration not given here
In short: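 Mouse antiuterotrophic test. Immature mice injected sc on three consecutive days with 0.4 µg estrone plus increasing doses per animal of test compound. Dry uterine weight/body weight ×100 determined 24 h after the last injection, 10 animals per group. Inhibition (%) = 100 − [(E_S,T − E_V)/(E_S − E_V)] ×100, where E_S is estrone alone and E_V is vehicle. Significance by Mann-Whitney U-test.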

[15] = molecular target: T1, Estrogen receptor (Mus musculus); test: Estrogenic activity as Uterus dry weight (mg)/body weight (g) *100 in mice at 5 ug
[16] = molecular target: T1, Estrogen receptor (Mus musculus); test: Estrogenic activity as Uterus dry weight (mg)/body weight (g) *100 in mice at 25 ug
[17] = molecular target: T1, Estrogen receptor (Mus musculus); test: Estrogenic activity as Uterus dry weight (mg)/body weight (g) *100 in mice at 625 ug
[18] = molecular target: T1, Estrogen receptor (Mus musculus); test: as §2; assay type: functional, tissue-based; in short: as §3; remark: listed apart in the source
MCF7 [19] = test: Effect on [3H]thymidine incorporation into estrogen receptor positive MCF-7 human breast carcinoma cells at 10e-7 M (ex 1); assay type: functional; in short: as §1
MCF7 [20] = test: Effect on [3H]thymidine incorporation into estrogen receptor positive MCF-7 human breast carcinoma cells at 10e-6 M (ex 1); assay type: functional; in short: as §1
[21] = in the assay text read “Estrogenic activity” for “Anti-estrogenic activity”

| SMILES | relative binding affinity (RBA) [1] | Activity [10] | Activity [11] | Activity [11, 21] | Activity [12] | Activity [13] | inhibition [14] | Activity [15] | Activity [16] | Activity [17] | further results |
| --- | --- | --- | --- | --- | --- | --- | --- | --- | --- | --- | --- |
| Cc1c(-c2ccc(O)cc2)n(CC2CCCCC2)c2ccc(O)cc12 | 5.2 | – | – | – | – | – | – | – | – | – | – |
| Cc1c(-c2ccc(O)cc2)n(Cc2ccc(C#N)cc2)c2ccc(O)cc12 | 14 | – | – | – | – | – | – | – | – | – | T/C (MCF7 [2]): 1.3 ×10^4 per dish; T/C (MDA-MB-231 [3]): 10.5 ×10^4 per dish; T/C (MDA-MB-231 [4]): 11 ×10^4 per dish; T/C (MDA-MB-231 [5]): 10.5 ×10^4 per dish; T/C (MCF7 [6]): 7.8 ×10^4 per dish; T/C (MCF7 [7]): 17.3 ×10^4 per dish |
| COc1ccc(Cn2c(-c3ccc(OC(C)=O)cc3)c(C)c3cc(OC(C)=O)ccc32)cc1 | – | 47.1 | 40.1 | 30.9 | 46.8 | 47.4 | 23% | 14.3 | 14.7 | 45 | Activity [8]: 47.8; Activity [9]: 52.2 |
| CC(=O)Oc1ccc(-c2c(C)c3cc(OC(C)=O)ccc3n2Cc2ccc(C)cc2)cc1 | – | 49.2 | 36 | 32.9 | 42.5 | 46.3 | 16% and < 35% | 14.4 | 20.3 | 40 | Activity [8]: 46.5 and 47.8 |
| Cc1c(-c2ccc(O)cc2)n(Cc2ccc(O)cc2)c2ccc(O)cc12 | 8 | – | – | – | – | – | – | – | – | – | – |
| Cc1c(-c2ccc(O)cc2)n(CCc2ccccc2)c2ccc(O)cc12 | 2 | – | – | – | – | – | – | – | – | – | – |
| Cc1c(-c2ccc(O)cc2)n(Cc2ccccc2)c2cc(O)ccc12 | 11 | – | – | – | – | – | – | – | – | – | – |
| Cc1c(-c2ccc(O)cc2)n(Cc2ccccc2Cl)c2ccc(O)cc12 | 8.7 | – | – | – | – | – | – | – | – | – | – |
| Cc1c(-c2ccc(O)cc2)n(Cc2c(Cl)cccc2Cl)c2ccc(O)cc12 | 3.6 | – | – | – | – | – | – | – | – | – | – |
| CC(=O)Oc1ccc(-c2c(C)c3ccc(OC(C)=O)cc3n2Cc2ccccc2)cc1 | – | 54.2 | 44.6 | 32.4 | 52.1 | 50.4 | 11% | 12.3 | 17.1 | 32.6 | Activity [18]: 48.2; Activity [9]: 46.5 |
| Cc1c(-c2ccc(O)cc2)n(Cc2ccccc2)c2ccc(O)cc12 | 16 | – | – | – | – | – | – | – | – | – | T/C (MCF7 [19]): 20.3 ×10^4 per dish; T/C (MCF7 [20]): 17.4 ×10^4 per dish |
| CC(=O)Oc1ccc(-c2c(C)c3ccc(OC(C)=O)cc3n2-c2ccccc2)cc1 | – | 43.2 | 32.4 | 26.4 | 43.5 | 41 | 33% | 13.4 | 17.8 | 34.8 | Activity [8]: 42; Activity [9]: 42 |
| Cc1c(-c2ccc(O)cc2)n(Cc2cccc(Cl)c2)c2ccc(O)cc12 | 5.1 | – | – | – | – | – | – | – | – | – | – |

Reference: ChEMBL document CHEMBL1123659, “2-Phenylindoles. Effect of N-benzylation on estrogen receptor affinity, estrogenic properties, and mammary tumor inhibiting activity” (J Med Chem, 1987)
